Data published in ChEMBL document CHEMBL4270533, “Lipidated α/α-AA heterogeneous peptides as antimicrobial agents” (Eur J Med Chem, 2018).
≈ marks a conversion by molar mass, not a printed value.

Legend:
Klebsiella pneumoniae = experiment: Antimicrobial activity against Klebsiella pneumoniae ATCC 13383 after 18 hrs; format: functional; conditions: ATCC 13383, 18 h
Summary of the method: (§1)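 Broth microdilution. Bacteria grown overnight in trypticase soy broth at 37 °C with shaking, then regrown to mid-log phase. 10^6 CFU/mL mixed 1:1 with peptide (100 to 0.5 μg/mL) and incubated 18 h at 37 °C. MIC taken as the lowest concentration inhibiting growth by OD600. Untreated bacteria served as control. Three experiments, each in duplicate.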

Escherichia coli [1] = experiment: Antimicrobial activity against Escherichia coli JM109 after 18 hrs; format: functional; conditions: JM109, 18 h; summary of the method: as §1
[2] = system: Staphylococcus epidermidis; experiment: Antimicrobial activity against methicillin-resistant Staphylococcus epidermidis RP62A after 18 hrs; format: functional
Summary of the method: (§2)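 Broth microdilution. A colony was grown overnight in trypticase soy broth at 37 °C with shaking, then regrown to mid-log phase. 10^6 CFU/mL inoculum was mixed 1:1 with peptide dilutions (100 to 0.5 μg/mL) and incubated 18 h at 37°C. Read at OD600; MIC is the lowest concentration inhibiting growth. Three experiments, each in duplicate.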

[3] = Selectivity ratio of HC50 for hemolytic activity in human RBC to MIC for methicillin-resistant Staphylococcus aureus ATCC 33591; format: toxicity; conditions: red blood cells (erythrocytes)
Enterococcus faecalis = experiment: Antimicrobial activity against vancomycin-resistant Enterococcus faecalis ATCC 700802 after 18 hrs; format: functional; conditions: ATCC 700802, 18 h; summary of the method: as §2
[4] = Hemolytic activity in human RBC after 1 hr; format: ADME, cell-based, Erythrocyte; conditions: red blood cells (erythrocytes)
Summary of the method: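 Fresh human erythrocytes, PBS-washed (1000g, 10 min), as a 5% v/v suspension mixed 1:1 with two-fold compound dilutions. Incubated 1 h at 37 °C, then centrifuged. Supernatant hemoglobin read at 540 nm. PBS served as 0% lysis and 0.1% Triton X-100 as 100% lysis; % hemolysis computed relative to these.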

Staphylococcus aureus = experiment: Antimicrobial activity against methicillin-resistant Staphylococcus aureus ATCC 33591 after 18 hrs; format: functional; conditions: ATCC 33591, 18 h; summary of the method: as §2
Escherichia coli [5] = experiment: Bactericidal activity against Escherichia coli assessed as time required for bacterial kill at 25 to 50 ug/ml by time kill assay; format: functional
Escherichia coli [6] = experiment: Bactericidal activity against Escherichia coli assessed as time required for bacterial kill at 12.5 ug/ml by time kill assay; format: functional

SMILES | MIC (Klebsiella pneumoniae) [µg/mL] | MIC (Escherichia coli [1]) [µg/mL] | MIC [2] [µg/mL] | selectivity ratio [3] | MIC (Enterococcus faecalis) [µg/mL] | HC50 at 1 h [4] [µg/mL] | MIC (Staphylococcus aureus) [µg/mL] | Time (Escherichia coli [5]) [min] | Time (Escherichia coli [6]) [min]
CCCCCCCCCCCCCCCC(=O)N[C@@H](CCCCN)C(=O)NCCN(C(=O)CCc1ccccc1)[C@@H](CCCCN)C(N)=O | 6 to 12 (≈ 8.73 to 17.5 µM) | 1.5 to 3 (≈ 2.18 to 4.37 µM) | 3 to 6 (≈ 4.37 to 8.73 µM) | 10.4 | 6 to 12 (≈ 8.73 to 17.5 µM) | 31.2 | 1.5 to 3 (≈ 2.18 to 4.37 µM) |  | 
CCCCCCCCCCCCCCCC(=O)N[C@@H](CCCCN)C(=O)NCCN(C(=O)CCc1ccccc1)[C@@H](CCCCN)C(=O)NCCN(C(=O)CCc1ccccc1)[C@@H](CCCCN)C(=O)NCCN(C(=O)CCc1ccccc1)[C@@H](CCCCN)C(N)=O | > 25 | 1.5 to 3 (≈ 1.16 to 2.32 µM) | 3 to 6 (≈ 2.32 to 4.64 µM) | 83 | 6 to 12 (≈ 4.64 to 9.27 µM) | 250 | 1.5 to 3 (≈ 1.16 to 2.32 µM) |  | 
CCCCCCCCCCCC(=O)N[C@@H](CCCCN)C(=O)NCCN(C(=O)CCc1ccccc1)[C@@H](CCCCN)C(N)=O | > 25 | > 25 | > 25 |  | > 25 |  | > 25 |  | 
CCCCCCCCCCCCCCCC(=O)N[C@@H](CCCCN)C(=O)NCCN(C(=O)CCCN)[C@@H](Cc1ccccc1)C(N)=O | 3 (≈ 4.55 µM) | 3 (≈ 4.55 µM) |  |  |  | 125 |  | 60 | 120
CCCCCCCCCCCCCCCC(=O)NCCN(C(=O)CCc1ccccc1)[C@@H](CCCCN)C(N)=O | > 25 | > 25 | > 25 |  | > 25 |  | 25 (≈ 44.7 µM) |  | 
CCCCCCCCCCCCCCCC(=O)N[C@@H](CCCCN)C(=O)NCCN(C(=O)CCc1ccccc1)[C@@H](CCCCN)C(=O)NCCN(C(=O)CCc1ccccc1)[C@@H](CCCCN)C(N)=O | > 25 | 1.5 to 3 (≈ 1.51 to 3.03 µM) | > 25 | 10.4 | > 25 | 31.2 | < 3 |  | 
CCCCCC(=O)N[C@@H](CCCCN)C(=O)NCCN(C(=O)CCc1ccccc1)[C@@H](CCCCN)C(N)=O | > 25 | > 25 | > 25 |  | > 25 |  | > 25 |  | 
CCCCCCCCCC(=O)N[C@@H](CCCCN)C(=O)NCCN(C(=O)CCc1ccccc1)[C@@H](CCCCN)C(N)=O | > 25 | > 25 | > 25 |  | > 25 |  | > 25 |  | 
CCCCCCCCCCCCCC(=O)N[C@@H](CCCCN)C(=O)NCCN(C(=O)CCc1ccccc1)[C@@H](CCCCN)C(N)=O | > 25 | 6 to 12 (≈ 9.11 to 18.2 µM) | > 25 |  | > 25 |  | 12 to 25 (≈ 18.2 to 37.9 µM) |  | 
CCCCCCCC(=O)N[C@@H](CCCCN)C(=O)NCCN(C(=O)CCc1ccccc1)[C@@H](CCCCN)C(N)=O | > 25 | > 25 | > 25 |  | > 25 |  | > 25 |  | 
